AI-2 QS mod: Vibrio harveyi AI-2 quorum sensing modulation | Vibrio harveyi JMH597 AI-2 luminescence/OD600 ratio, 9 h; stronger effect = lower value; strain lacks LuxN and CqsS sensors; 0 = neutral-control median | activity change, % at 7.5 µM | 300,000 compounds, 0.4% hits | AID 2094; in the data active = activity change below about -75%, passing the limit was not always enough;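 also: luminescence divided by OD600 gain over 9 h not by final OD600 alone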
m5-HT2A agonist: activates the mouse 5-HT2A serotonin receptor | P35363 | CHO-K1 mHTR2A beta-arrestin complementation, luminescence; percent of 30 µM serotonin response | activation, % at 7.6 µM | 360,000 compounds, 0.66% hits | AID 624169;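 active = activation above a run cutoff, the mean activation of all tested compounds plus 3 SD, cut at about 14% in these data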;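 also: 0% = plate median of compound wells and 100% = 30 µM serotonin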
MsrA inhibitor: inhibits bovine methionine sulfoxide reductase A. purified bovine MsrA, absorbance read-out. inhibition, % at 15.5 µM. 360,000 compounds, 0.75% hits. AID 651718; in the data active = inhibition above about 4.5%;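 also: 0% = vehicle wells with enzyme and 100% = reference inhibitor wells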
AHR act: activators of human aryl hydrocarbon receptor; AID 2796; P35869; activation, % at 5 µM; 320,000 compounds, 2.5% hits; AHR-responsive luciferase reporter cells, luminescence; in the data active = activation above about 47%;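 also: 0% = vehicle wells and 100% = reference agonist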
TbMetRS inhib: Trypanosoma brucei MetRS inhibition. purified T. brucei MetRS, ATP depletion, Kinase-Glo luminescence. inhibition, % at 11.9 µM. 360,000 compounds, 0.4% hits;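 active = inhibition above a per-plate cutoff of the control wells' mean inhibition plus 3 SD, cut at about 5.5% in these data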;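 also: 0% = DMSO wells median and 100% = median of wells with control inhibitor compound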
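Measured by: Kinase-Glo luciferase luminescence reporting remaining unconsumed ATP. Material: purified T. brucei MetRS enzyme. Doses: 11.9 µM compound single dose, 0.9% DMSO. Medium: HEPES buffer containing pyrophosphatase, BSA, spermine, DTT. Times: 15 min preincubation, 2 h reaction, all 25 °C. Reagent: methionine, ATP and bulk E. coli tRNA.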
bovine MsrA act: activates bovine MsrA enzyme; purified bovine MsrA, absorbance read-out; activation, % at 10.6 µM; 360,000 compounds, 0.3% hits; AID 602163; in the data active = activation above about 7.5%;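 also: 0% = vehicle and 100% = reference activator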
AHR act cf: confirmation of human aryl hydrocarbon receptor activators; AID 2845; human cells, AHR-responsive luciferase reporter, luminescence; shares compounds with AHR act; 2,300 compounds, 87% hits; activation, % at 9 µM; in the data active = activation above about 49%;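 also: HepG2 hepatoma cells carrying a DRE-driven firefly luciferase reporter; 0% = vehicle wells and 100% = reference agonist wells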
PXR counter: activates human PXR in AHR activator counter-screen. shares compounds with AHR act. cell-based PXR reporter, luciferase luminescence. activation, % at 11.6 µM. AID 434939. 2,300 compounds, 88% hits; in the data active = activation above about 11%;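 also: human hepatoma DPX-2 cells expressing full-length human PXR; 0% = DMSO and 100% = reference agonist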
Target sequence (O75469 whole entry, looked up): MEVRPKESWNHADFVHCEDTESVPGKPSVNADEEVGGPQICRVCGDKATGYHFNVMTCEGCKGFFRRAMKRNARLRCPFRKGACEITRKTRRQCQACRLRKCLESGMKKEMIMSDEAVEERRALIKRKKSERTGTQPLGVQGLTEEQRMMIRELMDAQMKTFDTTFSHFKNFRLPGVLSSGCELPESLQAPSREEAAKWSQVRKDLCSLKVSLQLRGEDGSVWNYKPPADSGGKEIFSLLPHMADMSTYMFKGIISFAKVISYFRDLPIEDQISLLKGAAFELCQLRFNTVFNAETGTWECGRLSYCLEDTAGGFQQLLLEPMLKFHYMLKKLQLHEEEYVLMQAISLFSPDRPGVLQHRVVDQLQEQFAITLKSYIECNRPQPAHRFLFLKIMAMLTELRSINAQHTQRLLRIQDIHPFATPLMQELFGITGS
Active calls of the source: *. This is a sample that favours compounds with a hit; in the whole collection about 4.4% have one here.

What do the screens show for `COc1ccccc1Cc1nc(-c2ccc(Br)o2)no1`?
AI-2 QS mod: 9; m5-HT2A agonist: 0; MsrA inhibitor: 0; AHR act: 119*; TbMetRS inhib: 0; bovine MsrA act: -2; AHR act cf: 113*; PXR counter: 43*

Results for COc1ccc(-c2cc3cc(OC)c(OC)cc3c(C)n2)cc1C ?
AI-2 QS mod: 20; m5-HT2A agonist: 3; MsrA inhibitor: 2; AHR act: 96*; TbMetRS inhib: 0; bovine MsrA act: -5; AHR act cf: 58*; PXR counter: 29*

What do the screens show for `Cc1cnc(NC(=O)c2c(Cl)cnn2C)s1`?
AI-2 QS mod: 6; m5-HT2A agonist: 6; MsrA inhibitor: 2; AHR act: 88*; TbMetRS inhib: 0; bovine MsrA act: -4; AHR act cf: 93*

How did Brc1ccc(-c2nc(-c3ccccc3)no2)o1 do in these assays?
AI-2 QS mod: 14; m5-HT2A agonist: -3; MsrA inhibitor: 0; AHR act: 124*; TbMetRS inhib: 0; bovine MsrA act: -5; AHR act cf: 148*; PXR counter: 19*

Results for C[C@H]1CN([C@@H](C)CO)C(=O)CCCn2cc(nn2)CO[C@@H]1CN(C)C(=O)c1ccncc1 ?
m5-HT2A agonist: 7; MsrA inhibitor: -1; TbMetRS inhib: -1; bovine MsrA act: 0

Results for CC1CCCN(C(=O)C2CCN(S(=O)(=O)c3ccc4c(c3)CC(C)N4C(=O)C3CC3)CC2)C1 (stereo not drawn) ?
AI-2 QS mod: 10; m5-HT2A agonist: -4; MsrA inhibitor: 1; AHR act: 2; TbMetRS inhib: 0; bovine MsrA act: -1

How did CCOc1ccccc1NC(=O)CCNC(=O)C1CCN(S(=O)(=O)c2ccccc2)CC1 do in these assays?
m5-HT2A agonist: -1; MsrA inhibitor: 0; TbMetRS inhib: 0; bovine MsrA act: -1

How did Cc1c(C(=O)Nc2nnc(C3CC3)s2)oc2ccccc12 do in these assays?
m5-HT2A agonist: 0; MsrA inhibitor: 1; AHR act: 111*; TbMetRS inhib: -1; bovine MsrA act: -1; AHR act cf: 136*; PXR counter: 55*

Results for NC(=Nc1ccccc1)NC(=O)c1nc(Cl)c(N)nc1N ?
AI-2 QS mod: 32; m5-HT2A agonist: -1; MsrA inhibitor: 0; AHR act: 86*; TbMetRS inhib: 0; bovine MsrA act: -4; AHR act cf: 30; PXR counter: 35*

Results for O=C(Nc1ccc(Br)cc1)N1CCc2ccccc2C1 ?
AI-2 QS mod: 11; m5-HT2A agonist: -2; MsrA inhibitor: -2; AHR act: 98*; TbMetRS inhib: 0; bovine MsrA act: -2; AHR act cf: 156*; PXR counter: 55*

What do the screens show for `CCC(C)(C)n1nnnc1CN(Cc1ccco1)Cc1cc2cc3c(cc2[nH]c1=O)OCO3`?
AI-2 QS mod: 18; m5-HT2A agonist: -2; AHR act: 107*; TbMetRS inhib: 0; bovine MsrA act: -6; AHR act cf: 86*; PXR counter: 147*

Results for Cc1c(C(=O)NCc2ccccn2)oc2c(Cl)cccc12 ?
m5-HT2A agonist: -2; MsrA inhibitor: 0; AHR act: 87*; TbMetRS inhib: -1; bovine MsrA act: -13; AHR act cf: 132*; PXR counter: 50*

Results for O=C(CN1C(=O)NC2(CCCCC2)C1=O)Nc1ccc(N2CCOCC2)cc1 ?
AI-2 QS mod: 17; m5-HT2A agonist: 1; MsrA inhibitor: -1; AHR act: 6; TbMetRS inhib: -1; bovine MsrA act: -3

Results for O=C(O)COc1ccccc1/C=N/NC(=O)c1cc(-c2ccccc2)nc2ccccc12 ?
AI-2 QS mod: 18; m5-HT2A agonist: -5; MsrA inhibitor: 4; AHR act: 16; TbMetRS inhib: 0; bovine MsrA act: -6

Results for O=[N+]([O-])c1cccc(C(=NCc2ccccc2)NO)c1 ?
AI-2 QS mod: -6; m5-HT2A agonist: 1; MsrA inhibitor: 2; TbMetRS inhib: 0; bovine MsrA act: -2

Results for N=c1n(CCN2CCOCC2)c2ccccc2n1CC(=O)c1cccc([N+](=O)[O-])c1 ?
AI-2 QS mod: 16; m5-HT2A agonist: -5; MsrA inhibitor: 2; AHR act: 134*; TbMetRS inhib: -1; bovine MsrA act: -6; AHR act cf: 148*; PXR counter: 87*

How did Clc1ccc(-n2nnc(-c3nccs3)n2)cc1Cl do in these assays?
AI-2 QS mod: 11; m5-HT2A agonist: 0; MsrA inhibitor: 1; AHR act: 116*; TbMetRS inhib: 0; bovine MsrA act: -1; AHR act cf: 84*; PXR counter: 33*

How did COc1cccc(/C=C/c2nc3c(cnn3-c3ccccc3)c(=O)[nH]2)c1 do in these assays?
AI-2 QS mod: -1; m5-HT2A agonist: 2; MsrA inhibitor: 0; AHR act: 32; TbMetRS inhib: -1; bovine MsrA act: -1

How did Cc1ccc(-c2nc3cccnc3s2)cc1NS(C)(=O)=O do in these assays?
AI-2 QS mod: 26; m5-HT2A agonist: -3; MsrA inhibitor: 1; AHR act: 142*; TbMetRS inhib: -1; bovine MsrA act: -6; AHR act cf: 121*; PXR counter: 37*

How did O=C(CC1Nc2cccc3cccc(c23)NC1=O)Nc1ccc(F)cc1 (stereo not drawn) do in these assays?
AI-2 QS mod: 13; m5-HT2A agonist: 1; MsrA inhibitor: 0; AHR act: 98*; TbMetRS inhib: 2; bovine MsrA act: -3; AHR act cf: 104*; PXR counter: 92*

What do the screens show for `COc1cccc(C(=O)Nc2ccc3c(c2)OCO3)c1OC`?
AI-2 QS mod: 18; m5-HT2A agonist: 5; MsrA inhibitor: 0; AHR act: 103*; TbMetRS inhib: 0; bovine MsrA act: 2; AHR act cf: 54*; PXR counter: 70*

What do the screens show for `CON(C)C(=O)C(C)(C)CC#CCN(CC#Cc1ccccc1)S(=O)(=O)c1ccc(C)cc1`?
MsrA inhibitor: 1

Results for CC(NC(=O)c1ccncc1)c1ccccc1 (stereo not drawn) ?
AI-2 QS mod: 23; m5-HT2A agonist: 6; MsrA inhibitor: 0; AHR act: -1; TbMetRS inhib: -1; bovine MsrA act: -7

What do the screens show for `c1ccc(-c2cc3c(-n4cccc4)ncnc3o2)cc1`?
AI-2 QS mod: 12; m5-HT2A agonist: 0; MsrA inhibitor: 0; AHR act: 86*; TbMetRS inhib: 0; bovine MsrA act: -3; AHR act cf: 105*; PXR counter: 23*
